Columns and labels:
Macrophage [1] = test: Inhibition of nitric oxide production in lipopolysaccharide-activated ddY mouse macrophages at 100 uM relative to control; format: functional
Outline: (§1)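 Peritoneal macrophages from male ddY mice given 4% thioglycolate i.p. 4 days earlier, plated at 5 × 10^5 cells/well in RPMI 1640 with 5% FCS, 1 h at 37 °C; adherent cells (>95% macrophages) then cultured 20 h with 10 µg/mL LPS plus compound (1-100 µM, DMSO final 0.5%). Nitrite in medium measured by Griess reagent; % inhibition versus LPS-only control, IC50 read graphically, N = 4.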

Macrophage [2] = test: Inhibition of nitric oxide production in lipopolysaccharide-activated ddY mouse macrophages at 1 uM relative to control; format: functional; outline: as §1
Macrophage [3] = test: Inhibition of nitric oxide production in lipopolysaccharide-activated ddY mouse macrophages at 30 uM relative to control; format: functional; outline: as §1
Macrophage [4] = test: Inhibition of nitric oxide production in lipopolysaccharide-activated ddY mouse macrophages at 10 uM relative to control; format: functional; outline: as §1
Macrophage [5] = test: Inhibition of nitric oxide production in lipopolysaccharide-activated ddY mouse macrophages at 3 uM relative to control; format: functional; outline: as §1
[6] = Toxicity in lipopolysaccharide-activated ddY mouse macrophages at 100 uM by MTT method; format: cell-based; details: macrophage
Outline: (§2)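 Peritoneal exudate cells from male ddY mice given 4% thioglycolate i.p. 4 days earlier, plated at 5 × 10^5 cells/well in RPMI 1640 with 5% FCS, 1 h at 37 °C. Non-adherent cells washed off. Adherent macrophages exposed to 10 µg/mL LPS plus compound (DMSO, final 0.5%) for 20 h. MTT added for 4 h, formazan dissolved in 2-propanol/0.04 M HCl, read at 570 nm (ref 655 nm). N=4.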

[7] = Toxicity in lipopolysaccharide-activated ddY mouse macrophages by MTT method; format: cell-based; details: macrophage
Outline: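 Thioglycolate-elicited ddY mouse peritoneal macrophages were treated for 20 h with 10 µg/mL LPS plus compound (1-100 µM, 0.5% DMSO final). MTT (5 mg/mL in PBS) was then added for 4 h, and formazan was dissolved in 2-propanol with 0.04 M HCl. Absorbance was read at 570 nm (reference 655 nm), N = 4.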

[8] = Inhibition of NOS; outline: as §1
[9] = Toxicity in lipopolysaccharide-activated ddY mouse macrophages at 30 uM by MTT method; format: cell-based; details: macrophage; outline: as §2

Row | IC50 [8] [µM] | Structure (SMILES) | inhibition at 100 µM (Macrophage [1]) [%] | inhibition at 1 µM (Macrophage [2]) [%] | inhibition at 30 µM (Macrophage [3]) [%] | inhibition at 10 µM (Macrophage [4]) [%] | inhibition at 3 µM (Macrophage [5]) [%] | Activity [6] | Activity [7] | Activity [9]
1 | – | CC(=O)OC[C@@]12CC[C@@]3(C)[C@H]4C(=CC[C@]3(C)[C@H]1[C@H](OC(C)=O)C[C@H]2C(C)C)[C@@]1(C)CC[C@H](OC(C)=O)C(C)(C)[C@@H]1C[C@@H]4OC(C)=O | 6.6 | 5.3 | 0 | -1.2 | 10.6 | – | – | –
2 | – | CC(=O)OC[C@@]12CC[C@@]3(C)[C@H]4C(=CC[C@]3(C)[C@H]1[C@H](OC(C)=O)C[C@H]2C(C)C)[C@@]1(C)C[C@@H](OC(C)=O)C(=O)C(C)(C)[C@@H]1C[C@@H]4OC(C)=O | 23 | 1.7 | 18.7 | 12.5 | 7.3 | – | – | –
3 | – | Cc1c(O)cc2c(c1O)C(=O)c1ccc(O)cc1C2=O | 99.6 | 4.9 | 99.5 | 37.5 | 7.9 | Toxic | – | –
4 | – | COc1cc(C[C@H]2CO[C@H](c3ccc(O)c(OC)c3)[C@H]2CO)ccc1O [LARICIRESINOL] | 11.9 | 4 | -8.2 | 5.5 | 3 | – | – | –
5 | – | CC(=O)OC[C@@]12CC[C@@]3(C)[C@H]4C(=CC[C@]3(C)[C@H]1[C@H](O)C[C@H]2C(C)C)[C@@]1(C)C[C@@H](OC(C)=O)[C@H](O)C(C)(C)[C@@H]1C[C@@H]4O | 77.1 | 20.2 | -7.9 | -12 | 21.3 | – | Non-toxic | –
6 | – | CC(=O)O[C@@H]1C[C@]2(C)C3=CC[C@]4(C)[C@H]5[C@@H]6C[C@@H](C(C)C)[C@@]5(CC[C@@]4(C)[C@@H]3[C@@H](O)C[C@H]2C(C)(C)[C@H]1O[C@@H]1O[C@H](CO)[C@@H](O)[C@H](O)[C@H]1O)CO6 [RUBIANOSIDE I] | -3.2 | 5.1 | 1.5 | -8 | -0.3 | – | – | –
7 | – | COc1cc(O)cc(OC)c1C(=O)O | 28 | 9.5 | 7.2 | 7.5 | 9.3 | – | – | –
8 | – | CC(C)[C@@H]1C[C@@H](O)[C@H]2[C@@]1(CO)CC[C@@]1(C)[C@H]3C(=CC[C@]21C)[C@@]1(C)CCC(=O)C(C)(C)[C@@H]1C[C@@H]3O [RUBIARBONONE B] | 19.7 | 4.3 | 16.9 | -13.7 | -9.7 | – | – | –
9 | – | CC(=O)OC[C@@]12CC[C@@]3(C)[C@H]4C(=CC[C@]3(C)[C@H]1[C@H](OC(C)=O)C[C@H]2C(C)C)[C@@]1(C)C[C@@H](OC(C)=O)[C@H](OC(C)=O)C(C)(C)[C@@H]1C[C@@H]4OC(C)=O | 28.4 | 7.7 | 25.5 | 18.7 | 9.5 | – | – | –
10 | – | COc1cc([C@H]2c3cc(O)c(OC)cc3C[C@@H](CO)[C@@H]2CO)ccc1O [ISOLARICIRESINOL] | 7.5 | -0.2 | 5.1 | 0.6 | -0.6 | – | – | –
11 | – | COc1cc(C(=O)O)ccc1O [VANILLIC ACID] | 5.9 | 5.9 | -3.6 | 8.2 | 16.2 | – | – | –
12 | 57 | CNC(=N)NCCC[C@H](N)C(=O)O [TILARGININE] | 63.1 | 5.9 | 34.1 | 15 | 10.3 | – | – | –
13 | – | CC(C)[C@@H]1C[C@@H](O)[C@H]2[C@@]1(CO)CC[C@@]1(C)[C@H]3C(=CC[C@]21C)[C@@]1(C)C[C@@H](O)[C@H](O)C(C)(C)[C@@H]1C[C@@H]3O [RUBIARBONOL F] | 60.4 | 9.6 | 22 | 15.4 | 7.9 | Toxic | – | –
14 | – | CC(=O)OC[C@@]12CC[C@@]3(C)[C@H]4C(=CC[C@]3(C)[C@H]1[C@H](O)C[C@H]2C(C)C)[C@@]1(C)CC[C@H](O)C(C)(C)[C@@H]1C[C@@H]4O | 25.5 | 5.2 | -7.4 | 4.7 | 11.1 | Toxic | – | –
15 | – | CC(=O)OC[C@@]12CC[C@@]3(C)[C@H]4C(=CC[C@]3(C)[C@H]1[C@H](O)C[C@H]2C(C)C)[C@@]1(C)CCC(=O)C(C)(C)[C@@H]1C[C@@H]4O [RUBIARBONONE C] | 90.3 | -2.1 | 8 | -2.3 | 3.7 | Toxic | – | –
16 | – | CC(C)[C@@H]1C[C@@H](O)[C@H]2[C@@]1(CO)CC[C@@]1(C)[C@H]3C(=CC[C@]21C)[C@@]1(C)C[C@@H](O)C(=O)C(C)(C)[C@@H]1C[C@@H]3O | 40.3 | -9.6 | 1.8 | 2.1 | -10.3 | – | – | –
17 | – | CC(=O)OC[C@@]12CC[C@@]3(C)[C@H]4C(=CC[C@]3(C)[C@H]1[C@H](O)C[C@H]2C(C)C)[C@@]1(C)C[C@@H](O)C(=O)C(C)(C)[C@@H]1C[C@@H]4O | 15.4 | -1.1 | -5.8 | 0 | -1.5 | – | – | –
18 | – | COc1cc(C[C@@H](CO)[C@H](CO)Cc2ccc(O)c(OC)c2)ccc1O [(+)-SECOISOLARICIRESINOL] | -12.5 | 5.9 | 0.9 | 6.5 | -7.3 | – | – | –
19 | – | CC(=O)OC[C@@]12CC[C@@]3(C)[C@H]4C(=CC[C@]3(C)[C@H]1[C@H](O)C[C@H]2C(C)C)[C@@]1(C)C[C@@H](O)[C@H](O)C(C)(C)[C@@H]1C[C@@H]4O | 76.5 | 17 | -11.1 | 4.3 | 5.3 | – | Non-toxic | –
20 | – | CC(C)[C@@H]1C[C@@H](O)[C@H]2[C@@]1(CO)CC[C@@]1(C)[C@H]3C(=CC[C@]21C)[C@@]1(C)CC[C@H](O)C(C)(C)[C@@H]1C[C@@H]3O [RUBIARBONOL A] | 86.3 | 6.3 | 2.9 | -4.2 | 4.2 | Toxic | – | Toxic

Reference: ChEMBL document CHEMBL1159387, “Absolute stereostructures of new arborinane-type triterpenoids and inhibitors of nitric oxide production from Rubia yunnanensis” (J Nat Prod, 2003)
